Assay results: ChEMBL document CHEMBL4311973, “Synthesis of cinnamic acid derivatives and leishmanicidal activity against Leishmania braziliensis” (Eur J Med Chem, 2019)
Active and inactive are the calls of the source. The calls are words filed in the database; no cut-off is given here.

Legend:
RAW264.7 [1] = experiment: Cytotoxicity against […] RAW264.7 cells assessed as reduction in cell viability at 10 uM incubated for 48 hrs by resazurin staining based assay; conditions: raw264.7, 48 h
Summary of the method: (§1)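 RAW 264.7 macrophages treated 48 h with compound in RPMI (final DMSO 0.1%); survival measured by resazurin viability assay. Screening at 10 µM, IC50 range 1–80 µM. Controls amphotericin B 3.125 µg/mL and 0.1% DMSO; three independent experiments in internal quadruplicate.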

Leishmania braziliensis [2] = experiment: Antileishmanial activity against Leishmania braziliensis MHOM/BR/75/M2904 promastigotes assessed as reduction in cell viability at 10 uM incubated for 48 hrs by resazurin staining based assay; format: functional, organism-based
Summary of the method: (§2)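 Log-phase promastigotes exposed 48 h to compound in RPMI (final DMSO 0.1%); survival read by resazurin relative to DMSO. Screening at 10 µM; IC50 runs at 1–80 µM. Amphotericin B 3.125 µg/mL and 0.1% DMSO as controls; quadruplicate wells, two or three independent experiments; significance by one-way ANOVA with Dunnett post-test.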

Leishmania braziliensis [3] = experiment: Antileishmanial activity against Leishmania braziliensis MHOM/BR/75/M2904 amastigotes infected in […] cells assessed as cell viability at 10 uM incubated for 48 hrs by resazurin staining based assay (reference value: 10.71 %); format: functional
[4] = Solubility of compound in 0.1% DMSO by light microscopy; format: physicochemical
Summary of the method: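 Compounds taken up in aqueous 5% DMSO, diluted in RPMI to 10 µM (final DMSO 0.1%), and inspected by light microscopy for crystal formation.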

Leishmania braziliensis [5] = experiment: Antileishmanial activity against Leishmania braziliensis MHOM/BR/75/M2904 amastigotes infected in […] cells assessed as cell viability at 40 uM incubated for 48 hrs by resazurin staining based assay (reference value: 10.71 %); format: functional
Leishmania braziliensis [6] = experiment: Antileishmanial activity against Leishmania braziliensis MHOM/BR/75/M2904 amastigotes infected in […] cells assessed as cell viability at 30 uM incubated for 48 hrs by resazurin staining based assay (reference value: 10.71 %); format: functional
Leishmania braziliensis [7] = experiment: Antileishmanial activity against Leishmania braziliensis MHOM/BR/75/M2904 amastigotes infected in […] cells assessed as cell viability at 20 uM incubated for 48 hrs by resazurin staining based assay (reference value: 10.71 %); format: functional
Leishmania braziliensis [8] = experiment: Antileishmanial activity against Leishmania braziliensis MHOM/BR/75/M2904 amastigotes infected in […] cells assessed as cell viability at 5 uM incubated for 48 hrs by resazurin staining based assay (reference value: 10.71 %); format: functional
Leishmania braziliensis [9] = experiment: Antileishmanial activity against Leishmania braziliensis MHOM/BR/75/M2904 amastigotes infected in […] cells assessed as cell viability at 2.5 uM incubated for 48 hrs by resazurin staining based assay (reference value: 10.71 %); format: functional
Leishmania braziliensis [10] = experiment: Antileishmanial activity against Leishmania braziliensis MHOM/BR/75/M2904 amastigotes infected in […] cells assessed as cell viability at 1 uM incubated for 48 hrs by resazurin staining based assay (reference value: 10.71 %); format: functional
Leishmania braziliensis [11] = experiment: Antileishmanial activity against Leishmania braziliensis MHOM/BR/75/M2904 promastigotes assessed as reduction in cell viability incubated for 48 hrs by resazurin staining based assay; format: functional, organism-based; conditions: MHOM/BR/75/M2904, 48 h; summary of the method: as §2
RAW264.7 [12] = experiment: Cytotoxicity against […] RAW264.7 cells assessed as reduction in cell viability incubated for 48 hrs by resazurin staining based assay; conditions: Mus musculus, RAW264.7, 48 h; summary of the method: as §1
Leishmania braziliensis [13] = experiment: Antileishmanial activity against Leishmania braziliensis MHOM/BR/75/M2904 amastigotes infected in […] cells assessed as cell viability at 80 uM incubated for 48 hrs by resazurin staining based assay (reference value: 10.71 %); format: functional
Leishmania braziliensis [14] = experiment: Antileishmanial activity against Leishmania braziliensis MHOM/BR/75/M2904 amastigotes infected in […] cells assessed as reduction in cell viability incubated for 48 hrs by resazurin staining based assay; format: functional, organism-based; conditions: MHOM/BR/75/M2904, RAW264.7, 48 h
[15] = Selectivity index, ratio of IC50 of cytotoxicity against […] RAW264.7 cells to IC50 of antileishmanial activity against Leishmania braziliensis MHOM/BR/75/M2904 amastigotes infected in […] RAW264.7 cells; format: toxicity, cell-based; conditions: read-out: Ratio IC50
Summary of the method: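 Selectivity index from IC50 on RAW 264.7 macrophages over IC50 against intracellular amastigotes, both after 48 h by resazurin.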

Leishmania braziliensis [16] = experiment: Cell cycle arrest in Leishmania braziliensis MHOM/BR/75/M2904 amastigotes infected in […] cells assessed as lobulated cell bodies incubated for 48 hrs by transmission electron microscopy; format: functional, organism-based
Summary of the method: (§3)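 Infected macrophage cultures treated with compound or DMSO control, then examined by transmission electron microscopy for parasite morphology within parasitophorous vacuoles (lobulation, multimembrane vesicles, chromatin fragments).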

Leishmania braziliensis [17] = experiment: Induction of autophagy in Leishmania braziliensis MHOM/BR/75/M2904 amastigotes infected in […] RAW264.7 cells incubated for 48 hrs by transmission electron microscopy; format: functional, organism-based; summary of the method: as §3
Leishmania braziliensis [18] = experiment: Induction of apoptosis in Leishmania braziliensis MHOM/BR/75/M2904 amastigotes infected in […] RAW264.7 cells incubated for 48 hrs by transmission electron microscopy; format: functional, organism-based; summary of the method: as §3
RAW264.7 [19] = experiment: Cytotoxicity against […] RAW264.7 cells assessed as reduction in cell viability at 3.125 ug/ml incubated for 48 hrs by resazurin staining based assay; conditions: raw264.7, 48 h; summary of the method: as §1

SMILES	Activity (RAW264.7 [1])	Activity (Leishmania braziliensis [2])	Activity (Leishmania braziliensis [3])	other results
O=C(/C=C/c1ccccc1)OCCCc1cn(Cc2ccc(C(F)(F)F)cc2)nn1	Non-Toxic	Active	69.24%	–
O=C(/C=C/c1ccccc1)OCCCc1cn(Cc2ccc(OC(F)(F)F)cc2)nn1	Non-Toxic	Active	65.84%	–
O=C(/C=C/c1ccccc1)OCc1cn(Cc2cc(Cl)ccc2Cl)nn1	Non-Toxic	inactive	78.98%	–
O=C(/C=C/c1ccc(Cl)cc1)Oc1ccc2c(c1)C(=O)OC2	–	–	–	solubility [4]: Insoluble
O=C(/C=C/c1ccccc1)OCc1cn(Cc2ccccc2Br)nn1	Non-Toxic	inactive	80.12%	–
COc1ccc(/C=C/C(=O)Oc2ccc3c(c2)C(=O)OC3)cc1	–	–	–	solubility [4]: Insoluble
O=C(/C=C/c1ccccc1)OCCCc1cn(Cc2ccc(Br)cc2)nn1	Non-Toxic	Active	45.1%	–
O=C(/C=C/c1ccccc1)OCCCc1cn(Cc2ccccc2Br)nn1	Non-Toxic	–	57.32%	–
O=C(/C=C/c1ccccc1)OCCCc1cn(Cc2ccc(Cl)cc2)nn1	Non-Toxic	Active	49.01%	–
O=C(/C=C/c1ccccc1)OCc1cn(Cc2c(Cl)cc(Cl)cc2Cl)nn1	Non-Toxic	inactive	70.38%	–
O=C(/C=C/c1ccccc1)OCc1cn(Cc2ccc(F)c(F)c2)nn1	Non-Toxic	inactive	68.6 - 86.32%	Activity (Leishmania braziliensis [5]): 72.41%; Activity (Leishmania braziliensis [6]): 95.13%; Activity (Leishmania braziliensis [7]): 79.77%; Activity (Leishmania braziliensis [8]): 98.18%; Activity (Leishmania braziliensis [9]): 83.08%; Activity (Leishmania braziliensis [10]): 85.4%; IC50 (Leishmania braziliensis [11]): 3.05 µM; IC50 (RAW264.7 [12]): > 80 µM
O=C(/C=C/c1ccccc1)OCc1cn(Cc2ccccc2)nn1	Non-Toxic	inactive	19.91%	–
O=C(/C=C/c1ccccc1)OCc1cn(Cc2ccc(C(F)(F)F)cc2)nn1	–	–	–	solubility [4]: Insoluble
O=C(/C=C/c1ccc([N+](=O)[O-])cc1)Oc1ccc2c(c1)C(=O)OC2	Non-Toxic	–	59.54%	–
O=C(/C=C/c1ccccc1)OCc1cn(Cc2ccc(I)cc2)nn1	–	–	–	solubility [4]: Insoluble
O=C(/C=C/c1ccccc1)OCCCc1cn(Cc2ccc(F)cc2)nn1	Non-Toxic	–	67.84%	–
O=C(/C=C/c1ccccc1)OCCCc1cn(Cc2ccc([N+](=O)[O-])cc2)nn1	Non-Toxic	Active	20.58%	–

SMILES	Activity (RAW264.7 [1])	Activity (Leishmania braziliensis [2])	Activity (Leishmania braziliensis [3])	other results
COc1cc(/C=C/C(=O)Oc2ccc3c(c2)C(=O)OC3)cc(OC)c1OC	Non-Toxic	Active	64.46 - 80.47%	Activity (Leishmania braziliensis [13]): 35.51%; Activity (Leishmania braziliensis [5]): 46.33%; Activity (Leishmania braziliensis [6]): 47.12%; Activity (Leishmania braziliensis [7]): 19.71%; Activity (Leishmania braziliensis [8]): 79.72%; Activity (Leishmania braziliensis [9]): 74.54%; IC50 (Leishmania braziliensis [11]): 7.58 µM; IC50 (RAW264.7 [12]): > 80 µM; IC50 (Leishmania braziliensis [14]): 8.27 µM; selectivity ratio [15]: > 9.67; Activity (Leishmania braziliensis [16]): Active; Activity (Leishmania braziliensis [17]): Active; Activity (Leishmania braziliensis [18]): Active
O=C(/C=C/c1ccccc1)OCCCc1cn(Cc2ccc(I)cc2)nn1	Non-Toxic	Active	52.07%	–
O=C(/C=C/c1ccc(F)cc1)Oc1ccc2c(c1)C(=O)OC2	Non-Toxic	Active	43.87%	–
O=C(/C=C/c1ccccc1)OCc1cn(Cc2ccc(F)cc2)nn1	Non-Toxic	inactive	59.1%	–
O=C(/C=C/c1ccccc1)OCCCc1cn(Cc2ccc(F)c(F)c2)nn1	Non-Toxic	–	47.85%	–
O=C(/C=C/c1ccccc1)OCCCc1cn(Cc2ccccc2F)nn1	Non-Toxic	–	19.67%	–
COc1ccc(Cn2cc(CCCOC(=O)/C=C/c3ccccc3)nn2)cc1	Non-Toxic	–	60.48%	–
O=C(/C=C/c1ccccc1)OCc1cn(Cc2ccc([N+](=O)[O-])cc2)nn1	–	–	–	solubility [4]: Insoluble
C[C@@H]1[C@H](O)[C@@H](C)/C=C/C=C/C=C/C=C/C=C/C=C/C=C/[C@H](O[C@@H]2O[C@H](C)[C@@H](O)[C@H](N)[C@@H]2O)C[C@@H]2O[C@](O)(C[C@@H](O)C[C@@H](O)[C@H](O)CC[C@@H](O)C[C@@H](O)CC(=O)O[C@H]1C)C[C@H](O)[C@H]2C(=O)O [AMPHOTERICIN B]	–	–	98.25%	Activity (RAW264.7 [19]): Non-Toxic
O=C(/C=C/c1ccccc1)OCCCc1cn(Cc2cc(Cl)ccc2Cl)nn1	Non-Toxic	Active	45.74%	–
O=C(/C=C/c1ccccc1)OCc1cn(Cc2ccc(Cl)cc2)nn1	–	–	–	solubility [4]: Insoluble
O=C(/C=C/c1ccccc1)OCc1cn(Cc2ccc(Br)cc2)nn1	–	–	–	solubility [4]: Insoluble
COc1ccc(Cn2cc(COC(=O)/C=C/c3ccccc3)nn2)cc1	Non-Toxic	inactive	76%	–
O=C(/C=C/c1ccccc1)OCCCc1cn(Cc2ccccc2)nn1	Non-Toxic	Active	39.73%	–
O=C(/C=C/c1ccc(Br)cc1)Oc1ccc2c(c1)C(=O)OC2	Non-Toxic	Active	50.14%	–
O=C(/C=C/c1ccccc1)OCc1cn(Cc2ccc(OC(F)(F)F)cc2)nn1	Non-Toxic	inactive	77.39%	–
